An excerpt weighted towards active compounds, which were near 1.6% of everything screened.
LEDGF integ inh = blockers of LEDGF/p75-dependent integrase strand transfer – biochemical, TR-FRET, high throughput, primary screen | HIV-1 integrase (with human LEDGF/p75) | TR-FRET IN-LEDGF/p75 DNA integration, Eu/Cy5 | inhibition, % at 3.7 µM | 370,000 compounds, 0.64% hits | AID 743269, 2014;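 active means inhibition above the screen-wide mean plus 3 SD, cut at about 13% in these data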;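 further: signal is the Cy5 over europium emission ratio at 671 and 618 nm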
MBD2 inh = inhibitors of MBD2 binding to methylated DNA, primary screen, biochemical, TR-FRET, DNA-binding domain, human | Methyl-CpG-binding domain protein 2 (Homo sapiens), Q9UBB5 | MBD2 binding to methylated oligonucleotide | inhibition, % at 4.4 µM | 370,000 compounds, 0.31% hits | AID 686964, 2013; in the data active means inhibition above about 13%
TDP2 inh = human TDP2 enzyme inhibitors, primary screen, biochemical, epi absorbance, recombinant enzyme; Tyrosyl-DNA phosphodiesterase 2 (Homo sapiens), O95551; inhibition, % at 12.8 µM; 370,000 compounds, 0.34% hits; T5PNP hydrolysis, p-nitrophenol absorbance 415 nm;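 active means inhibition above the mean of all tested compounds plus 3 SD, set per campaign, cut at about 25% in these data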
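Evaluation: % inhibition relative to enzyme-containing and enzyme-free wells. Material: recombinant human TDP2. Benchmarks: enzyme-free and DMSO wells. Timing: enzyme reaction with compound for 2 h at 37 °C. Compound dosing: 12.8 µM only. Measured by: p-Nitrophenol epi absorbance. Reagent: T5PNP substrate at 5 mM, a TopII-DNA adduct mimic. Replication: single well per compound.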
UHRF1 binding = UHRF1 methylated DNA binding inhibitors, primary screen, counter-screen for MBD2 inhibitor project, biochemical, TR-FRET, human UHRF1, single concentration; E3 ubiquitin-protein ligase UHRF1 (Homo sapiens), Q96T88; UHRF1 binding to methylated oligo; inhibition, % at 4.4 µM; 370,000 compounds, 0.75% hits; in the data active means inhibition above about 21%;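 further: UHRF1 SRA domain binding a hemimethylated CpG hairpin DNA probe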
Target sequence (Q96T88 whole entry, looked up, the tested form may be a part): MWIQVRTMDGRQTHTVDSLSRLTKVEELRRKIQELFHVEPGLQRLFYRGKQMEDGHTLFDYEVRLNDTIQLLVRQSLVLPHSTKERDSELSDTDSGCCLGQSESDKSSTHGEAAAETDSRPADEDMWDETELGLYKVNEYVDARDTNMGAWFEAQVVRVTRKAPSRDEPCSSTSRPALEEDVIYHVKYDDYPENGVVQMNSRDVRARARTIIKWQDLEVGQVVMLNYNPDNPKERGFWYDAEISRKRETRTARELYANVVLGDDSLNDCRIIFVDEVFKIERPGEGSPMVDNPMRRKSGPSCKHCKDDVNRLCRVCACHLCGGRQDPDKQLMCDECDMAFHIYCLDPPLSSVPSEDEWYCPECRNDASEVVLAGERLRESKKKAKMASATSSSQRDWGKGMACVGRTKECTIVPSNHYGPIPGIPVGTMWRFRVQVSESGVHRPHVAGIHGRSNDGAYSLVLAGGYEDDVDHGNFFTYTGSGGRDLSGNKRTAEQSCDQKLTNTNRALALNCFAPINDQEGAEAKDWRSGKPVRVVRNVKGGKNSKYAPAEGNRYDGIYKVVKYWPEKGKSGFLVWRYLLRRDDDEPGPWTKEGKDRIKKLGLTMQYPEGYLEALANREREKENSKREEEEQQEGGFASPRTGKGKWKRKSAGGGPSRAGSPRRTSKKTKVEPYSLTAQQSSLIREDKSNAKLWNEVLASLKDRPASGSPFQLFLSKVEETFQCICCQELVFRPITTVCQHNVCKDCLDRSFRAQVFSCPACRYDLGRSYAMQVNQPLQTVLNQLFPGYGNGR
IN multimer up = HIV-1 IN multimer formation enhancers, counter-screen for LEDGF/p75 integration inhibitor project, biochemical, TR-FRET; shares compounds with LEDGF integ inh; TR-FRET HIV-1 integrase multimerization; activation, % at 7.7 µM; 2,000 compounds, 17% hits; in the data active means activation above about 8.9%
TRFRET interf = TR-FRET optical interference artefacts, confirmation, artefact control for LEDGF/p75-dependent integration inhibitor project, biochemical, HIV-1 IN multimerization | AID 1053135, 2014 | shares compounds with LEDGF integ inh | TR-FRET optical interference counterscreen | inhibition, % at 7.7 µM | 2,000 tested, under 10 active;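 active means inhibition above the mean over all tested compounds plus 3 SD, which no compound reached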
LEDGF integ conf = inhibitors of HIV-1 IN-LEDGF/p75 DNA integration, confirmation, biochemical, TR-FRET. shares compounds with LEDGF integ inh. TR-FRET LEDGF/p75-dependent HIV-1 integration. inhibition, % at 3.7 µM. 2,000 compounds, 36% hits; in the data active means inhibition above about 14%
Large screens that a line does not name were inactive (follow-up assays come after a bar, where shown).

CN(c1cccc(NC(=O)CCSc2ccccc2)c1)S(C)(=O)=O	none
CCN=c1scc(C)n1/N=C/c1ccc(O)c(O)c1O	LEDGF integ inh 51.8 | IN multimer up 20.4 | TRFRET interf inactive | LEDGF integ conf 36.4
NNC(=O)c1[nH]c2ccc(Br)cc2c1-c1ccccc1	none
Cn1c(N)c(S(=O)(=O)N2CCN(c3ccccc3)CC2)c(=O)n(C)c1=O	LEDGF integ inh 14.9 | IN multimer up inactive | TRFRET interf inactive | LEDGF integ conf inactive
COc1ccc2nc(NC(=O)c3ccccc3C(=O)O)sc2c1	none
Cc1ccc(NC(=O)CNC(=O)N2CC(=O)Nc3ccccc32)cc1F	none
O=C(CCCCCN1C(=O)C2C3C=CC(C3)C2C1=O)Nc1ccc2ncccc2c1 (stereo not given)	LEDGF integ inh 22 | IN multimer up inactive | TRFRET interf inactive | LEDGF integ conf inactive
CN(C)c1ccc(N=Cc2nc(-c3ccccc3)oc2O)cc1	none
COC(=O)c1ccc2nc(-c3ccc(C)cc3)c(Cc3ccccc3)n2c1	LEDGF integ inh 14 | IN multimer up inactive | TRFRET interf inactive | LEDGF integ conf inactive
CC(=O)N1CCN(c2ccc(NCc3ccc(C)s3)cc2)CC1	LEDGF integ inh 14.8 | IN multimer up inactive | TRFRET interf inactive | LEDGF integ conf inactive
COc1ccc(OC)c(/C=C/c2ccnc3ccccc23)c1	LEDGF integ inh 25 | IN multimer up inactive | TRFRET interf inactive | LEDGF integ conf inactive
Cc1oc(-c2ccc(Cl)cc2)nc1CS(=O)CC(=O)NCCN1CCCC1 (stereo not given)	none
CCN(CC(=O)Nc1ccccc1OC)CC(=O)Nc1c(Cl)ccc(C)c1Cl	none
CCCCN1CCN=C1N(C)C	none
CCCCC1Cc2[nH]c(=S)[nH]c(=O)c2C(c2ccc3ccccc3c2)O1 (stereo not given)	none
CCCCN(CCCC)CC(O)COc1ccccc1Br (stereo not given)	none
COc1ccc(OC)c(/C=N/NC(=O)CCc2ccc(O)c(O)c2)c1	LEDGF integ inh 58 | IN multimer up inactive | TRFRET interf inactive | LEDGF integ conf inactive
O=c1[nH]c(-c2ccccc2)nn1-c1ccc(Br)cc1Br	LEDGF integ inh 26 | IN multimer up inactive | TRFRET interf inactive | LEDGF integ conf inactive
CCN(CC)C(=O)[C@H]1C[C@H](CC(=O)NCc2ccco2)C(=O)N2CCc3c([nH]c4cc(-c5ccco5)ccc34)[C@]12C	LEDGF integ inh 16.9 | IN multimer up inactive | TRFRET interf inactive | LEDGF integ conf inactive
Cc1cc(C)n(-c2ccc(C(=O)Nc3ccc(S(=O)(=O)NCc4ccco4)cc3)cc2)n1	none
CCOC(=O)c1ccc(NC2OC(=O)c3ccccc32)cc1 (stereo not given)	LEDGF integ inh 20 | IN multimer up inactive | TRFRET interf inactive | LEDGF integ conf inactive
CCOc1ccc(NC(=O)Nc2cc(-c3ccccc3)sc2C(=O)OC)cc1	LEDGF integ inh 21.3 | IN multimer up inactive | TRFRET interf inactive | LEDGF integ conf inactive

Compound activity (PubChem BioAssay)
